According to ChEMBL document CHEMBL1255380, “Small molecule-mediated disruption of Wnt-dependent signaling in tissue regeneration and cancer” (Nat Chem Biol, 2009):
Active and inactive are the calls of the source. No cut-off for these calls is given here.

What was measured:
[1] = target: T1, Protein-serine O-palmitoleoyltransferase porcupine (Homo sapiens) (UniProt Q9H237); test: Inhibition of porcn in HEK293 cell lysate by Western blot analysis; type: cell-free
T1 sequence (whole entry): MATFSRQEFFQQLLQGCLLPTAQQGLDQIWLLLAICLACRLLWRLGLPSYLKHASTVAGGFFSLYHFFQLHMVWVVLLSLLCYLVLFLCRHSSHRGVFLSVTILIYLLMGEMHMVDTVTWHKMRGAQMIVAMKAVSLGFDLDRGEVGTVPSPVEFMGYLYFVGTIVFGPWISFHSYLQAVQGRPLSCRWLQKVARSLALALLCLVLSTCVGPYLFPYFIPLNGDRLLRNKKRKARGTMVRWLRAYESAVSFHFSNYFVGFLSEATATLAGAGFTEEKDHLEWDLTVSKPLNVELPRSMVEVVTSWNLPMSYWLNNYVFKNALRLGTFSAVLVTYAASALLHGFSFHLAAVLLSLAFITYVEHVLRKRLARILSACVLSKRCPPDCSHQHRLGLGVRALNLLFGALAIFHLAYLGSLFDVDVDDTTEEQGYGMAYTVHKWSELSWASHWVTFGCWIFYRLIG
In short: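 Lysate (10mM Na2HPO4 pH7.4, […], 1% NP-40) of HEK293 cells transfected with Porcn-myc preincubated 1 hr at 4°C with DMSO, linker or competitor, then NeutrAvidin resin plus biotinylated probe (0.17 mM); rotated overnight at 4°C, washed, eluate analysed by Western blot.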

[2] = Inhibition of Wnt2/beta-[…] pathway activity in mouse L cell expressing Wnt2 and STF assessed as decreased firefly luciferase reporter expression; type: cell-based
[3] = Inhibition of Wnt3A/[…] pathway activity in mouse L cell expressing Wnt3a assessed as decrease in phosphorylated Dvl2 level at 10 uM after 24 hrs by Western blot analysis; type: cell-based
DLD-1 [4] = test: Decrease in beta-[…] accumulation in human DLD1 cells expressing in APC mutant; type: functional, cell-based
[5] = Inhibition of Wnt3A/[…] pathway activity in mouse L cell expressing Wnt3a assessed as inhibition of […] accumulation at 10 uM after 24 hrs by Western blot analysis; type: cell-based
[6] = Inhibition of Wnt1/beta-[…] pathway activity in mouse L cell expressing Wnt1 and STF assessed as decreased firefly luciferase reporter expression; type: cell-based
Axin-2 (Homo sapiens) [7] = target: Axin-2 (Homo sapiens) (UniProt Q9Y2T1); test: Induction of Axin2 accumulation in human DLD1 cells by Western blot analysis; type: cell-based; conditions: DLD-1
Chain of Axin-2 (Homo sapiens) (Q9Y2T1 whole entry): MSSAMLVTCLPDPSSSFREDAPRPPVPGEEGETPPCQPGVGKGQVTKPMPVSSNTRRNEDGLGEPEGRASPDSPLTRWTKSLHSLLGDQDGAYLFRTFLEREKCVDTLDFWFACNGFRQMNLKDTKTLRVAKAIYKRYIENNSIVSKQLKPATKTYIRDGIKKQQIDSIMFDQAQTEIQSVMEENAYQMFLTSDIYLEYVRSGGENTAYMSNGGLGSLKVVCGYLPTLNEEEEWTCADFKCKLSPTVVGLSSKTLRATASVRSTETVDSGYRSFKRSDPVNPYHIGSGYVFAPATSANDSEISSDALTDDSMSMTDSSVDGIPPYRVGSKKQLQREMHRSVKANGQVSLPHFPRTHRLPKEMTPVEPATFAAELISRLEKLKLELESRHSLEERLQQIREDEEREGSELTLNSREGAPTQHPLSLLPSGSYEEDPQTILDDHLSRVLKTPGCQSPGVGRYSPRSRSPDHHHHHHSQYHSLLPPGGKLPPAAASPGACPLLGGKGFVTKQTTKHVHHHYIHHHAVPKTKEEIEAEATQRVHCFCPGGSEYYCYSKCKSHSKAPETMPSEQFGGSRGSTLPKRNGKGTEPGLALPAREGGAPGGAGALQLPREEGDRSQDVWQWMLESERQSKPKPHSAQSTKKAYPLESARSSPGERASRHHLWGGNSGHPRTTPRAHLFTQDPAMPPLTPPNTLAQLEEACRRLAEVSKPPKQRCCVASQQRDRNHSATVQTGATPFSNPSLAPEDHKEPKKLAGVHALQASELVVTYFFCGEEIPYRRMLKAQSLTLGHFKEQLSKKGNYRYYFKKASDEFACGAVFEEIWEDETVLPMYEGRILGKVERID
In short: (§1)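 DLD-1 cells exposed to IWR compound at 10μM for a 48 hr assay period; protein levels assessed by Western blot of cell lysates.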

[8] = Inhibition of Wnt3A/[…] pathway activity in mouse L cell expressing Wnt3A and STF assessed as decreased firefly luciferase reporter expression; type: cell-based
In short: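 L-Wnt-STF cells (mouse L-cells stably carrying SuperTopFlash firefly luciferase reporter, control reporter and Wnt3A expression construct), ~5K per well; compounds added 24 hrs after seeding; luciferase activities read 24 hrs later; IC50s calculated from these dose-dependent assays.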

[9] = Inhibition of Wnt3A/[…] pathway activity in mouse L cell expressing Wnt3a assessed as decrease in phosphorylated Lrp6 level at 10 uM after 24 hrs by Western blot analysis; type: cell-based
Axin-2 (Homo sapiens) [10] = target: Axin-2 (Homo sapiens) (UniProt Q9Y2T1); test: Binding affinity to Axin2 IWR-IS in HEK293 cells; type: cell-based
Axin-2 (Homo sapiens) [11] = target: Axin-2 (Homo sapiens) (UniProt Q9Y2T1); test: Binding affinity at Axin2 in HEK293 cells by Western blot method; type: cell-based
DLD-1 [12] = test: Antiproliferative activity against human DLD1 cells assessed as cellular ATP levels after 6 days by Cell-Titer Glow assay; type: functional, cell-based
In short: (§2)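 Cancer cells seeded at 2.5K cells/well with carrier or compound, 0.5% DMSO final; medium with compound changed every 24 hrs for 5 days; on day 6 cellular ATP quantified by CellTiter-Glo luminescence.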

Axin-1 (Homo sapiens) [13] = target: Axin-1 (Homo sapiens) (UniProt O15169); test: Induction of Axin1 protein stabilization in human H460 cells by Western blot analysis; type: cell-based
Chain of Axin-1 (Homo sapiens) (O15169 whole entry): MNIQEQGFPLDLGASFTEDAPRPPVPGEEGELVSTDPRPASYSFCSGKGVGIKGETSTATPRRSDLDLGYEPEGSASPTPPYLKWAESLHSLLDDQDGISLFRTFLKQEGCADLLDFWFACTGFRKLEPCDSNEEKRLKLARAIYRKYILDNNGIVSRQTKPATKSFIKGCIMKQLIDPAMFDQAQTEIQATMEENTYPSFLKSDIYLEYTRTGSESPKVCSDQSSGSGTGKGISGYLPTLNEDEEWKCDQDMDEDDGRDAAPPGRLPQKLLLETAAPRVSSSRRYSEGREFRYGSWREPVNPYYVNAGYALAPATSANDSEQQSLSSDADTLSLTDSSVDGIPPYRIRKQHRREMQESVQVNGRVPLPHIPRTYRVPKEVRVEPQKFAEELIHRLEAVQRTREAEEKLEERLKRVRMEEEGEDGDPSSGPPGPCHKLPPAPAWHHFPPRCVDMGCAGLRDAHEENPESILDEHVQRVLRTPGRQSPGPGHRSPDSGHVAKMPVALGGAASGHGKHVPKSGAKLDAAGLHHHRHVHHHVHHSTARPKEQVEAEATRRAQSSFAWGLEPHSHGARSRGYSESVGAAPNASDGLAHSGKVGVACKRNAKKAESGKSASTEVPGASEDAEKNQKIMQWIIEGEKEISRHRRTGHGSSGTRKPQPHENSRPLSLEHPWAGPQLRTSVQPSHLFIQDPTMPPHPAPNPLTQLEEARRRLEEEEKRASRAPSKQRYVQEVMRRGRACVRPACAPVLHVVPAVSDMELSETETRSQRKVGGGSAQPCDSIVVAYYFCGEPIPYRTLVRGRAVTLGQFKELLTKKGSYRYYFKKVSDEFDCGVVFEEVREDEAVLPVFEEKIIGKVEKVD

DLD-1 [14] = test: Antiproliferative activity against human DLD1 cells overexpressing beta-[…] assessed as renilla luciferase activity after 6 days; type: functional, cell-based
Axin-1 (Homo sapiens) [15] = target: Axin-1 (Homo sapiens) (UniProt O15169); test: Induction of Axin1 protein stabilization in human DLD1 cells by Western blot analysis; type: cell-based; conditions: DLD-1; in short: as §1
Danio rerio = species: Danio rerio; test: Inhibition of caudal fin regeneration after mechanical resection in zebrafish at 10 uM after 7 days; type: functional, organism-based
In short: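 Zebrafish 3-6 months old anaesthetized in 0.02% Tricaine; half of caudal fin resected with razor blade; kept at 28°C in tank water with 10μM compound or DMSO; water and compound replenished daily over assay period.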

NCI-H460 = test: Antiproliferative activity against human H460 cells assessed as cellular ATP levels after 6 days by Cell-Titer Glow assay; type: functional, cell-based; in short: as §2
DU-145 = test: Antiproliferative activity against human DU145 cells assessed as cellular ATP levels after 6 days by Cell-Titer Glow assay; type: functional, cell-based; in short: as §2
[16] = Inhibition of Wnt3A/[…] pathway activity in mouse L cell expressing Wnt3a assessed as decrease in phosphorylated Dvl2 level at 5 uM after 24 hrs by Western blot analysis; type: cell-based
[17] = target: T1, Protein-serine O-palmitoleoyltransferase porcupine (Homo sapiens); test: Inhibition of porcn-mediated Shh palmitoylation in human DLD1 lysate by detergent solubility fractionation assessed as [3H]palmitate incorporation at 2.5 uM by autoradiography method
[18] = Inhibition of Wnt3A/[…] pathway activity in mouse L cell expressing Wnt3a assessed as inhibition of […] accumulation at 5 uM after 24 hrs by Western blot analysis; type: cell-based
[19] = Inhibition of Notch pathway in mouse L cells at 2.5 uM
[20] = Inhibition of Wnt3A/[…] pathway activity in mouse L cell expressing Wnt3a assessed as decrease in phosphorylated Lrp6 level at 5 uM after 24 hrs by Western blot analysis; type: cell-based
Axin-2 (Homo sapiens) [21] = target: Axin-2 (Homo sapiens) (UniProt Q9Y2T1); test: Induction of Axin2 stabilization in human DLD1 cells assessed as inhibition of Wnt/beta-[…] pathway; type: cell-based; conditions: DLD-1
[22] = target: T1, Protein-serine O-palmitoleoyltransferase porcupine (Homo sapiens); test: Displacement of IWP-PB from porcn in HEK293 lysate by Western blot analysis
[23] = target: T1, Protein-serine O-palmitoleoyltransferase porcupine (Homo sapiens); test: Inhibition of porcn-mediated Lrp6 maturation in human DLD1 lysate by detergent solubility fractionation assessed as [3H]palmitate incorporation at 2.5 uM by autoradiography method

With `Cc1ccc2nc(NC(=O)CSc3nc4c(c(=O)n3Cc3ccccc3)SCC4)sc2c1` the “Inhibition (active/inactive)” value [1] was “Active”.
In the case of `CC1Cc2nc(SCC(=O)Nc3nc4ccccc4s3)n(Cc3ccccc3)c(=O)c2S1` (stereo unspecified), the “Inhibition (active/inactive)” value [1] is reported as “Active”.
With `N#Cc1ccccc1Cn1c(=O)n(CC2CCC(C(=O)NCc3ccccc3)CC2)c(=O)c2ccccc21` (stereo unspecified) the inhibition [2] was “Active”, the inhibition [3] was “inactive” and the inhibition (DLD-1 [4]) was “Active”. For the same molecule, the inhibition [5] was “Active”, the inhibition [6] was “Active” and the Activity (Axin-2 (Homo sapiens) [7]) was “Active”. For the same molecule, the inhibition [8] was “Active” and the inhibition [9] was “inactive”.
In the case of `Cc1ccc2nc(NC(=O)CSc3nc4c(c(=O)n3-c3ccc(CNC(=O)CCOCCOCCOCCNC(=O)CCCC[C@@H]5SC[C@@H]6NC(=O)N[C@@H]65)cc3)SCC4)sc2c1`, the Activity (Axin-2 (Homo sapiens) [10]) is reported as “Active”, the Activity (Axin-2 (Homo sapiens) [11]) is reported as “Active” and the “Inhibition (active/inactive)” value [1] is reported as “Active”.
With `Cc1cccc2nc(Cn3c(=O)n(CC4CCC(C(=O)NCc5ccccc5)CC4)c(=O)c4ccccc43)cc(=O)n12` (stereo unspecified) the Activity (DLD-1 [12]) was “Active”, the Activity (Axin-1 (Homo sapiens) [13]) was “Active” and the Activity (DLD-1 [14]) was “inactive”. The inhibition [2] was “Active”, the inhibition [3] was “inactive” and the inhibition (DLD-1 [4]) was “Active”. The inhibition [5] was “Active”, the Activity (Axin-1 (Homo sapiens) [15]) was “Active” and the inhibition (Danio rerio) was “Active”. For the same molecule, the Activity (NCI-H460) was “inactive”, the inhibition [6] was “Active” and the Activity (Axin-2 (Homo sapiens) [7]) was “Active”. For the same molecule, the inhibition [8] was “Active”, the inhibition [9] was “inactive” and the Activity (DU-145) was “Active”.
For `Cc1ccc2nc(NC(=O)CSc3nc4c(c(=O)n3-c3ccc(F)cc3)SCC4)sc2c1`, the inhibition [16] was “Active”, the inhibition [17] was “inactive” and the inhibition [18] was “Active”. The inhibition [19] was “inactive”, the inhibition (Danio rerio) was “inactive” and the inhibition [20] was “Active”.
With `O=C(CSc1nc2c(c(=O)n1-c1ccccc1)SCC2)Nc1nccs1` the “Inhibition (active/inactive)” value [1] was “Active”.
In the case of `COc1ccccc1-n1c(SCC(=O)Nc2nc3ccc(C)cc3s2)nc2c(c1=O)SCC2`, the inhibition [16] is reported as “Active”, the inhibition [17] is reported as “inactive” and the inhibition [18] is reported as “Active”. For the same molecule, the inhibition [19] was “inactive”, the inhibition (Danio rerio) was “inactive” and the inhibition [20] was “Active”.
With `O=C(Nc1cccc2cccnc12)c1ccc(N2C(=O)[C@@H]3[C@H](C2=O)[C@H]2C=C[C@@H]3C2)cc1` the Activity (Axin-2 (Homo sapiens) [21]) was “inactive” and the inhibition (Danio rerio) was “inactive”.
With `O=C(O)c1ccc(N2C(=O)[C@@H]3[C@H](C2=O)[C@@H]2C=C[C@H]3C2)cc1` the Activity (Axin-2 (Homo sapiens) [21]) was “inactive” and the inhibition (Danio rerio) was “inactive”.
With `COc1ccc(-n2nc(C(=O)NCC(=O)Nc3nc4ccc(OC)cc4s3)c3ccccc3c2=O)cc1` the inhibition [16] was “Active”, the inhibition [22] was “Active” and the inhibition [23] was “inactive”. The inhibition [17] was “inactive”, the inhibition [18] was “Active” and the inhibition [19] was “inactive”. For the same molecule, the inhibition (Danio rerio) was “inactive” and the inhibition [20] was “Active”.
In the case of `O=C(NC1CCCC1)c1ccc(Cn2c(=O)c3ccccc3n(Cc3cc(=O)n4ccccc4n3)c2=O)cc1`, the inhibition [2] is reported as “Active”, the inhibition [3] is reported as “inactive” and the inhibition (DLD-1 [4]) is reported as “Active”. For the same molecule, the inhibition [5] was “Active”, the inhibition [6] was “Active” and the Activity (Axin-2 (Homo sapiens) [7]) was “Active”. The inhibition [8] was “Active” and the inhibition [9] was “inactive”.
